Source: ChEMBL document CHEMBL1132919, “Structure-activity studies for a novel series of tricyclic substituted hexahydrobenz[e]isoindole alpha(1A) adrenoceptor antagonists as potential agents for the symptomatic treatment of benign prostatic hyperplasia (BPH)” (J Med Chem, 2000)

Experiments:
[1] = target: T1, Alpha-1D adrenergic receptor (Rattus norvegicus, UniProt P23944); test: In vitro binding affinity using [3H]prazosin as radioligand against alpha-1D adrenergic receptor expressed in LTK cell; format: cell-based
T1 sequence (P23944 whole entry): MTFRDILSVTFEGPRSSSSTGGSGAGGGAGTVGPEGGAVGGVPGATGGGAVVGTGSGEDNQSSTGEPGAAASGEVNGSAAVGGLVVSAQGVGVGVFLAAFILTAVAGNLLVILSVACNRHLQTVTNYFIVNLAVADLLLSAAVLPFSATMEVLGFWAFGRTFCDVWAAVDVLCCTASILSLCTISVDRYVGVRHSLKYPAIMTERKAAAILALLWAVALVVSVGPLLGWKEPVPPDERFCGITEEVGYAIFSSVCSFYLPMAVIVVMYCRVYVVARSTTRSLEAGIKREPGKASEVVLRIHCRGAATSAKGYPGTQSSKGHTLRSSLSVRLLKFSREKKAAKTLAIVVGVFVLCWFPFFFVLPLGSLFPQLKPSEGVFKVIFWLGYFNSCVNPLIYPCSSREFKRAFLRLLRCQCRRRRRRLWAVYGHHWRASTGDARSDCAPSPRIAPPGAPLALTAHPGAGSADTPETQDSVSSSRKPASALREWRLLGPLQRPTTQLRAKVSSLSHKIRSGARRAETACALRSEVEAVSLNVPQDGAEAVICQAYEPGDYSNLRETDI
Outline: (§1)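 Membranes from mouse LTK- fibroblasts stably expressing cloned hamster α1B or rat α1D, grown in roller bottles, frozen in liquid N2 and stored at -70 °C. Incubated with [3H]-prazosin ~200 pM, ~0.1 mg protein per tube, in 50 mM Tris-HCl pH 7.4 for 60 min at 25 °C; nonspecific binding defined by 10^-5 M phentolamine (final).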

[2] = target: T2, Alpha-1A adrenergic receptor (Rattus norvegicus, UniProt P43140); test: In vitro binding affinity using [3H]prazosin as radioligand against alpha-1A adrenergic receptor
T2 sequence (P43140 whole entry): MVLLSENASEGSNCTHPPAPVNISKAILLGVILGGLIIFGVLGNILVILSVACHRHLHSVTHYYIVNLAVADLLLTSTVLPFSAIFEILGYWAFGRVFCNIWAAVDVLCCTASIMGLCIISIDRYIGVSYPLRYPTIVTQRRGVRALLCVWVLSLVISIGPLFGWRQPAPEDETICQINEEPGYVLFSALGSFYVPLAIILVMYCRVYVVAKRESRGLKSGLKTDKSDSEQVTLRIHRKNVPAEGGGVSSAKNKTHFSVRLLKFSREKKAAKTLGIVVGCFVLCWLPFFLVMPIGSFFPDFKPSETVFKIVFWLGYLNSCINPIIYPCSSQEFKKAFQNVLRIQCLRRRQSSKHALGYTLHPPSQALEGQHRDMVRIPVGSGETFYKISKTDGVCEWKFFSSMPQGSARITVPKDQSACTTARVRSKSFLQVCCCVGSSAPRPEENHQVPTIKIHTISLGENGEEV
Outline: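 Binding to pharmacologically defined α1A site in rat submaxillary gland membranes; [3H]-prazosin ~200 pM, nonspecific binding with 10^-5 M phentolamine (final); ~0.1 mg protein per tube in 50 mM Tris-HCl pH 7.4, 60 min at 25 °C.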

[3] = target: T3, Alpha-1B adrenergic receptor (Mesocricetus auratus, UniProt P18841); test: In vitro binding affinity using [3H]prazosin as radioligand against alpha-1B adrenergic receptor expressed in LTK cell; format: cell-based; outline: as §1
T3 sequence (P18841 whole entry): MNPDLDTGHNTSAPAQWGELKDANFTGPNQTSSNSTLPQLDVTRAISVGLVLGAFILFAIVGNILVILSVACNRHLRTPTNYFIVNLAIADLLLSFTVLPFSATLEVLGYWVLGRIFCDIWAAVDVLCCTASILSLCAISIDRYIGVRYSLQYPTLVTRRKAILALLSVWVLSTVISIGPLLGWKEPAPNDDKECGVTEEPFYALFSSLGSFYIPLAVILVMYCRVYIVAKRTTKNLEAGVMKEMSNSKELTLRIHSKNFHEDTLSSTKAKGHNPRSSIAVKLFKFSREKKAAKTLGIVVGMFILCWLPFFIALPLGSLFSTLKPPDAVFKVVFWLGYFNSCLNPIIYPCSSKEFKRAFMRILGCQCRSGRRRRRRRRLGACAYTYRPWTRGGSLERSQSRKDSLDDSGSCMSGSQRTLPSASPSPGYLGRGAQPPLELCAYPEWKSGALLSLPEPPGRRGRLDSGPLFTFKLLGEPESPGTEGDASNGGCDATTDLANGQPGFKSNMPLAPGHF

Cricetulus griseus = species on record: Cricetulus griseus; test: Ratio between Ki(alpha-1b)/Ki(alpha1A)

Row | Ki [1] [nM] | Ki [2] [nM] | Ki [3] [nM] | Selectivity ratio (Cricetulus griseus) | SMILES
1 | 0.37 | 0.64 | 2.57 |  | COc1cccc2c1CCC1CN(CCn3c(=O)[nH]c4c(sc5ccccc54)c3=O)CC21 (stereo in doubt; 18) [listing 1 of 2 here]
2 | 19.8 | 3.91 | 120 | 30.7 | COc1cccc2c1CC[C@H]1CN(CCn3c(=O)[nH]c4c(sc5ncc(-c6ccccc6)nc54)c3=O)C[C@@H]21
3 | 4.77 | 7.43 | 9.95 | 1.33 | COc1cccc2c1CCC1CN(CCCCn3c(=O)[nH]c4c(sc5ccccc54)c3=O)CC21 (cis isomer)
4 | 2.08 | 6.35 | 26.9 | 4.24 | COc1cccc2c1CC[C@H]1CN(CCn3c(=O)[nH]c4c(sc5c(C#N)cccc54)c3=O)C[C@@H]21
5 |  |  |  | 1.55 | COc1cccc2c1CC[C@H]1CN(CCn3c(=O)[nH]c4c(sc5ccccc54)c3=O)C[C@@H]21 (stereo in doubt; 23)
6 | 1.41 | 0.79 | 6.69 | 8.45 | COc1cccc2c1CC[C@H]1CN(CCn3c(=O)[nH]c4c(sc5c(OC)ccnc54)c3=O)C[C@@H]21
7 | 0.88 | 1.29 | 6.95 | 5.38 | COc1cccc2c1CC[C@H]1CN(CCn3c(=O)[nH]c4c(sc5cccc(C)c54)c3=O)C[C@@H]21
8 | 1.1 | 0.66 | 3 | 4.5 | COc1ccc2sc3c(=O)n(CCN4C[C@@H]5CCc6c(OC)cccc6[C@@H]5C4)c(=O)[nH]c3c2n1
9 | 1.07 | 0.77 | 3.1 | 4 | COc1cccc2c1CC[C@H]1CN(CCn3c(=O)[nH]c4c(sc5cccc(OC)c54)c3=O)C[C@@H]21
10 | 2.08 | 0.68 | 15.5 | 22.8 | COc1cccc2c1CC[C@H]1CN(CCn3c(=O)[nH]c4c(sc5ncncc54)c3=O)C[C@@H]21
11 | 0.37 | 0.53 | 3.33 | 6.28 | COc1cccc2c1CC[C@H]1CN(CCn3c(=O)[nH]c4c(sc5cnccc54)c3=O)C[C@@H]21
12 | 0.51 | 0.52 | 6.34 | 12.2 | COc1cccc2c1CC[C@H]1CN(CCn3c(=O)[nH]c4c(sc5ccc(C(N)=O)cc54)c3=O)C[C@@H]21
13 | 1.04 | 2.16 | 4.26 | 1.97 | COc1cccc2c1CC[C@H]1CN(CCn3c(=O)[nH]c4c(sc5ccc(C)cc54)c3=O)C[C@@H]21
14 | 3.74 | 1.62 | 15.9 | 9.8 | COc1cccc2c1CC[C@H]1CN(CCn3c(=O)[nH]c4c(sc5cncnc54)c3=O)C[C@@H]21
15 | 0.28 | 0.33 | 4.63 | 14 | COc1cccc2c1CC[C@H]1CN(CCn3c(=O)[nH]c4c(sc5ccncc54)c3=O)C[C@@H]21
16 | 160 | 153 | 1850 | 12 | COc1cccc2c1CC[C@H]1CN(CCn3c(=O)[nH]c4c(sc5nc(-c6ccccc6)cnc54)c3=O)C[C@@H]21
17 |  |  |  | 4 | COc1cccc2c1CCC1CN(CCn3c(=O)[nH]c4c(sc5ccccc54)c3=O)CC21 (stereo in doubt; 18) [listing 2 of 2 here]
18 |  |  |  | 5.57 | COc1cccc2c1CC[C@H]1CN(CCn3c(=O)[nH]c4c(sc5ccccc54)c3=O)C[C@@H]21 (stereo in doubt; 22)

Row | Ki [1] [nM] | Ki [2] [nM] | Ki [3] [nM] | Selectivity ratio (Cricetulus griseus) | SMILES
19 | 0.63 | 0.28 | 1.7 | 6.07 | COc1cccc2c1CC[C@H]1CN(CCn3c(=O)[nH]c4c(sc5ccc(C(=O)N(C)C)cc54)c3=O)C[C@@H]21
20 | 2.84 | 4.75 | 14.3 | 3.01 | COC(=O)c1ccc2sc3c(=O)n(CCN4C[C@@H]5CCc6c(OC)cccc6[C@@H]5C4)c(=O)[nH]c3c2c1
21 | 25 | 98.9 | 1220 | 12.3 | COc1cccc2c1CC[C@H]1CN(CCn3c(=O)[nH]c4c(sc5c(Cl)cccc54)c3=O)C[C@@H]21
22 | 0.63 | 1.08 | 3.43 |  | COc1cccc2c1CCC1CN(CCn3c(=O)[nH]c4c(sc5ccccc54)c3=O)CC21 (stereo in doubt; 21) [listing 1 of 2 here]
23 | 0.68 | 2.17 | 5.39 | 2.48 | COc1cccc2c1CCC1CN(CCn3c(=O)[nH]c4c(oc5ccccc54)c3=O)CC21 (cis isomer)
24 | 1.32 | 0.51 | 3.15 | 6.17 | COc1cccc2c1CC[C@H]1CN(CCn3c(=O)[nH]c4c(sc5cccc(Cl)c54)c3=O)C[C@@H]21
25 | 4.16 | 3.13 | 61.6 | 19.7 | COc1cccc2c1CC[C@H]1CN(CCn3c(=O)[nH]c4c(sc5c(Cl)ccnc54)c3=O)C[C@@H]21
26 | 1.1 | 0.35 | 3.73 | 10.6 | COc1cnc2sc3c(=O)n(CCN4C[C@@H]5CCc6c(OC)cccc6[C@@H]5C4)c(=O)[nH]c3c2n1
27 | 3.28 | 0.39 | 13.9 | 35.6 | COc1cccc2c1CC[C@H]1CN(CCn3c(=O)[nH]c4c(sc5nc(C)c(C)nc54)c3=O)C[C@@H]21
28 | 2.06 | 0.72 | 12.5 | 17.3 | COc1cccc2c1CC[C@H]1CN(CCn3c(=O)[nH]c4c(sc5nccnc54)c3=O)C[C@@H]21
29 | 0.27 | 0.29 | 0.86 | 2.9 | COc1cccc2c1CC[C@H]1CN(CCn3c(=O)[nH]c4c(sc5cc(C(N)=O)ccc54)c3=O)C[C@@H]21
30 | 1.31 | 1.28 | 8.49 | 6.64 | COc1cccc2c1CC[C@H]1CN(CCn3c(=O)[nH]c4c(sc5ccc([N+](=O)[O-])cc54)c3=O)C[C@@H]21
31 | 0.59 | 1.64 | 14.3 | 8.7 | COc1cccc2c1CC[C@H]1CN(CCn3c(=O)[nH]c4c(sc5ccc(C#N)cc54)c3=O)C[C@@H]21
32 | 0.74 | 0.4 | 6.2 | 15.5 | COc1cccc2c1CC[C@H]1CN(CCn3c(=O)[nH]c4c(sc5cc(C#N)ccc54)c3=O)C[C@@H]21
33 | 6.84 | 9.27 | 23.8 | 2.56 | COc1cccc2c1CC[C@H]1CN(CCn3c(=O)[nH]c4c(sc5cc(C(F)(F)F)ccc54)c3=O)C[C@@H]21
34 | 2.31 | 0.49 | 13.5 | 27.5 | COc1cccc2c1CC[C@H]1CN(CCn3c(=O)[nH]c4c(sc5nc(C)cnc54)c3=O)C[C@@H]21
35 |  |  |  | 3.17 | COc1cccc2c1CCC1CN(CCn3c(=O)[nH]c4c(sc5ccccc54)c3=O)CC21 (stereo in doubt; 21) [listing 2 of 2 here]
